ChEMBL document CHEMBL4364279, “Design, synthesis, in-silico and biological evaluation of novel chalcone-O-carbamate derivatives as multifunctional agents for the treatment of Alzheimer's disease” (Eur J Med Chem, 2019)
Calls of active or inactive are those of the source. The calls are words filed in the database; no cut-off is given here.

Tests used:
[1] = test system: PC-12; test: Neuroprotective activity against H2O2-induced cell death in rat PC12 cells assessed as cell viability at 1 uM pretreated for 2 hrs followed by H2O2 addition measured after 30 mins by MTT assay (reference value: 49.6%); format: functional; conditions: read-out: Activity
[2] = Metal chelating activity of the compound assessed as formation of Cu2+-compound complex by measuring red shift in maximum absorption at 37.5 uM after 30 mins by UV-vis absorption spectra analysis (reference value: 359 nanometer)
Summary of the method: (§1)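 Metal binding examined by plate-reader absorbance scan using CuCl2, ZnCl2, AlCl3, FeSO4, CuCl and Fe(NO3)3 as metal sources.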

[3] = Antioxidant activity assessed as trolox equivalents of AAPH radical scavenging activity preincubated for 15 mins followed by AAPH addition and measured every minute for 90 mins by ORAC-FL assay; format: functional
[4] = molecular target: Amyloid-beta precursor protein (Homo sapiens) (UniProt P05067); test: Inhibition of self-induced amyloid beta (1 to 42) (unknown origin) aggregation at 25 uM after 24 hrs by thioflavin-T based fluorescence assay relative to control
Amyloid-beta precursor protein (Homo sapiens), sequence (P05067 whole entry, the tested form may be a part): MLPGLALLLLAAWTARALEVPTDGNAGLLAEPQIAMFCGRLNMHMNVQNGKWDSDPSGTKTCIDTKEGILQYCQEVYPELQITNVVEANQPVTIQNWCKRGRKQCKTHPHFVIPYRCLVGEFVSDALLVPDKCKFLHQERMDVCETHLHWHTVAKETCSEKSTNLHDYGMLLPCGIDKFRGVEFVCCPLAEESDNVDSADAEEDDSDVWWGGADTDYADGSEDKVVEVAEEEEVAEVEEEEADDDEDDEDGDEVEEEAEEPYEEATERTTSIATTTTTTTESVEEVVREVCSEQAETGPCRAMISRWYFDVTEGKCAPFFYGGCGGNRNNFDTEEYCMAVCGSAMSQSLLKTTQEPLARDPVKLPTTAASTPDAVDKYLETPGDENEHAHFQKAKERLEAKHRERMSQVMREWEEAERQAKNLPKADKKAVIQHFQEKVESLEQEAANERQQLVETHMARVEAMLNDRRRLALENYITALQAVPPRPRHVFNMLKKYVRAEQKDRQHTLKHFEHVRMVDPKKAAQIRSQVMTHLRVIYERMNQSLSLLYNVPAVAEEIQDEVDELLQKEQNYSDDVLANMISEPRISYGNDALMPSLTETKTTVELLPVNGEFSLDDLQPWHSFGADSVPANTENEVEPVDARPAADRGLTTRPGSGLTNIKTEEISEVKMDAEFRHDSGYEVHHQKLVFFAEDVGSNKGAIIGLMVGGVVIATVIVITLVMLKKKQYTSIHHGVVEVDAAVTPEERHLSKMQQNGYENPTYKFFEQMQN

[5] = Disaggregation of Cu2+-induced preformed fibrils of amyloid beta (1 to 42 residues) (unknown origin) at 25 uM measured after 24 hrs by TEM analysis
Summary of the method: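 Aβ1-42 (25 µM) with Cu2+ (25 µM) at 37 °C for 24 h, then compound (25 µM) added for another 24 h. 10 µL aliquots put on carbon-coated copper/rhodium grids for 2 min at room temperature, washed twice with water, stained with 1% w/v uranyl acetate, dried 15 min, then imaged by field-emission TEM.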

[6] = Toxicity in Kunming mouse assessed as mortality at 20 to 500 mg/kg measured up to 14 days; format: organism-based; conditions: in vivo, 336 h
[7] = molecular target: Cholinesterase (Equus caballus, UniProt P81908); test: Inhibition of equine serum BuChE using S-butyrylthiocholine iodide as susbtrate preincubated for 6 mins followed by substrate addition measured up to 3 mins by Ellman's method
Cholinesterase, sequence (P81908 whole entry): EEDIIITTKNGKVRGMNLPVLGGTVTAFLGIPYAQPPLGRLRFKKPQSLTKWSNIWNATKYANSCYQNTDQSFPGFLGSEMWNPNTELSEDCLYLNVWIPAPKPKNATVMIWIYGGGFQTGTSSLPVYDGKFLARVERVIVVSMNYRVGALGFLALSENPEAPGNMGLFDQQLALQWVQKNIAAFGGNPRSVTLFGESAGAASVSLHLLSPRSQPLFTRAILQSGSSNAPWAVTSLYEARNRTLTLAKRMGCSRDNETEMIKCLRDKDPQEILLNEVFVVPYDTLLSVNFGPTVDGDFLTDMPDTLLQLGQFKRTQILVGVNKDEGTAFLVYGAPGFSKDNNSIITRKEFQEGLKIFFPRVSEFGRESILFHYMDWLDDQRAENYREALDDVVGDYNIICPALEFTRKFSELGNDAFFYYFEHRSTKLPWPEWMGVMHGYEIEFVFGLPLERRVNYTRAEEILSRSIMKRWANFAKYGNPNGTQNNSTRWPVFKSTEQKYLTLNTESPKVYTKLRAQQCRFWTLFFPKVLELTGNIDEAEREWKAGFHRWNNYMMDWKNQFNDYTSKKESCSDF

[8] = test system: Mus musculus; test: Reversal of scopolamine-induced memory cognitive memory impairment in Kunming mouse assessed as increase in spontaneous alteration behavior at 2.6 mg/kg, ig pretreated for 30 mins followed by scopolamine challenge and after 30 mins by Y-maze test; format: functional, organism-based
[9] = test system: PC-12; test: Neuroprotective activity against H2O2-induced cell death in rat PC12 cells assessed as cell viability at 10 uM pretreated for 2 hrs followed by H2O2 addition measured after 30 mins by MTT assay (reference value: 49.6%); format: functional; conditions: read-out: Activity
[10] = Metal chelating activity of the compound assessed as formation of Al3+-compound complex by measuring red shift in maximum absorption at 37.5 uM after 30 mins by UV-vis absorption spectra analysis (reference value: 359 nanometer); summary of the method: as §1
[11] = test system: Mus musculus; test: Reversal of scopolamine-induced memory cognitive memory impairment in Kunming mouse assessed as change in spontaneous alteration behavior at 7.8 mg/kg, ig pretreated for 30 mins followed by scopolamine challenge and after 30 mins by Y-maze test (reference value: 45.6%); format: functional
[12] = Inhibition of Cu2+-induced amyloid beta (1 to 42 residues) (unknown origin) aggregation assessed as appearance of small bulk aggregates at 25 uM after 24 hrs uranyl acetate staining-based by TEM analysis
Summary of the method: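 Aβ1-42 (25 µM) and Cu2+ (25 µM) incubated with compound at 37 °C for 24 h. Aliquots applied to carbon-coated copper/rhodium grids for 2 min at room temperature, washed with water, stained with 1% w/v uranyl acetate, air-dried 15 min, then examined by field-emission TEM.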

[13] = molecular target: Cholinesterase (Equus caballus) (UniProt P81908); test: Reversible inhibition of equine serum BuChE assessed as enzyme activity at IC50 using butyrylthiocholine iodide as substrate by Ellman's method relative to control; parameters: scale not given: the % may be the effect or the level left
Cholinesterase (Equus caballus), sequence (P81908 whole entry, the tested form may be a part): as the sequence (P81908 whole entry) above

[14] = Inhibition of Cu2+-induced amyloid beta (1 to 42 residues) (unknown origin) aggregation at 25 uM after 24 hrs by thioflavin-T based fluorescence assay relative to control
Summary of the method: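 Aβ1-42 (25 µM) and Cu2+ (25 µM) incubated at 37 °C for 24 h with or without compound (25 µM). ThT (5 µM in 50 mM glycine-NaOH, pH 8.5) then added; fluorescence read at ex 446/em 490 nm. Inhibition = (1−IFi/IFc)×100 after background subtraction. Three independent experiments.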

[15] = test system: Mus musculus; test: Reversal of scopolamine-induced memory cognitive memory impairment in Kunming mouse assessed as change in spontaneous alteration behavior at 23.4 mg/kg, ig pretreated for 30 mins followed by scopolamine challenge and after 30 mins by Y-maze test (reference value: 45.6%); format: functional
[16] = Metal chelating activity of the compound assessed as formation of Zn2+-compound complex at 37.5 uM after 30 mins by UV-vis absorption spectra analysis; summary of the method: as §1
[17] = Metal chelating activity assessed as mole fraction of compound required to show 1:1 stoichiometry for compound-Cu2+ complex at 37.5 uM after 30 mins by UV spectrometry method
Summary of the method: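 Molar-ratio method: a methanol solution of compound (final 37.5 µM) titrated with ascending amounts of CuCl2, with absorbance followed at 426 nm by plate reader.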

[18] = molecular target: Acetylcholinesterase (AChE) (Electrophorus electricus, UniProt O42275); test: Inhibition of electric eel AChE at 25 uM using acetylthiocholine iodide as substrate incubated for 15 mins by Ellman's method relative to control; conditions: electric eel acetylcholinesterase (isolated enzyme), probe acetylthiocholine iodide
Acetylcholinesterase (AChE), sequence (O42275 whole entry): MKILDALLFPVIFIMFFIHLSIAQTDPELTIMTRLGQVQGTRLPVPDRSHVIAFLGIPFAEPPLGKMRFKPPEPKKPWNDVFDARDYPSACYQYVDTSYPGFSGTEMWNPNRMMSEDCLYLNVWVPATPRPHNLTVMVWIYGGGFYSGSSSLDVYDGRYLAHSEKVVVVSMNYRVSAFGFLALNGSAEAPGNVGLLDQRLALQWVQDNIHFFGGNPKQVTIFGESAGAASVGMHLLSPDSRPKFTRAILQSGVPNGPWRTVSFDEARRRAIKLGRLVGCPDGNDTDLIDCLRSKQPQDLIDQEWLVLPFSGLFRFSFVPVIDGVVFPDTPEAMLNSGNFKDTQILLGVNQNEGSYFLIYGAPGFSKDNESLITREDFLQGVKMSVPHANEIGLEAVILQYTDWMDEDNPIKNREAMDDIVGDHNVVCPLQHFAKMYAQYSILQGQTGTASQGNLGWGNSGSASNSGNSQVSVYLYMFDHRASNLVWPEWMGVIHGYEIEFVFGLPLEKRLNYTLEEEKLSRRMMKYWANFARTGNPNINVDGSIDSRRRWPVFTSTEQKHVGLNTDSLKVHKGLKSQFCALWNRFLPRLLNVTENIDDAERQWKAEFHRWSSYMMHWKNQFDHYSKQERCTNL

[19] = in vitro; conditions: PAMPA, pH 7.4
[20] = molecular target: T1, Amine oxidase [flavin-containing] B (Homo sapiens, UniProt P27338); test: biochemical; format: cell-based
T1 sequence (P27338 whole entry): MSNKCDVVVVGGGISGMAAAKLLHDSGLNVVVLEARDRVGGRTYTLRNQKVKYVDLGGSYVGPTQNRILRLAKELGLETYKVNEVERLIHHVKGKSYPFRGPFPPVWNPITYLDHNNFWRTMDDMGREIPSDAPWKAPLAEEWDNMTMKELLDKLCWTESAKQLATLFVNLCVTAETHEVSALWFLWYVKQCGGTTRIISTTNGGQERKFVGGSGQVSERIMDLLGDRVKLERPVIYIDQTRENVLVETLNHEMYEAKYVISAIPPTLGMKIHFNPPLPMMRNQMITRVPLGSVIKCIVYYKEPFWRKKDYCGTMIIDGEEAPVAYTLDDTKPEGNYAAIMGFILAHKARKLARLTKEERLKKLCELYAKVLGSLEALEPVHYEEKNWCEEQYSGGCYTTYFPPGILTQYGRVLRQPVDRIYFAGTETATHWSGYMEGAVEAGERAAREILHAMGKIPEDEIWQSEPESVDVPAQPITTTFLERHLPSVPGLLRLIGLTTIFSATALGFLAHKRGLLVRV

With `CCN(C)C(=O)Oc1cccc(/C=C/C(=O)c2ccccc2O)c1` the viability at 1 µM [1] was 62.9%, the Activity [2] was 435 nm and the Activity [3] was 1.3 µMequiv/µM. For the same compound, the inhibition [4] was 63.9%, the Activity [5] was “Active” and the Activity [6] was “Non-Toxic”. The IC50 [7] was 3.1 µM, the Activity [8] was “Active” and the viability at 10 µM [9] was 78.3%. For the same compound, the Activity [10] was 428 nm, the Activity [11] was 65.1% and the inhibition [12] was “Active”. The Activity [13] was 50.1%, the inhibition [14] was 78.3% and the Activity [15] was 59.5%. The Activity [16] was “inactive”, the Activity [17] was 0.97 molar ratio and the inhibition at 0.25 h, 25 µM [18] was 26.2%. The Papp at 100 ug/ml [19] was 15.7 ×10⁻⁶ cm/s and the IC50 [20] was 1.3 µM.
